# Laboratory results from ChEMBL document CHEMBL1137700, “New transition metal ion complexes with benzimidazole-5-carboxylic acid hydrazides with antitumor activity” (Eur J Med Chem, 2009).
# How the values were obtained:
# A549 = test: Cytotoxicity against human A549 cells after 72 hrs by Alamar Blue assay; assay type: functional, cell-based; conditions: A549, 72 h
# Procedure, shortened: (§1)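 Cells seeded and grown at 37 °C under 5% CO2 for 24 h, then compounds in DMSO added in duplicate wells. Exposure 72 h at 37 °C, then media replaced with fresh media plus AlamarBlue and fluorescence read. Growth was computed from mean fluorescence at time zero, after 72 h with test substance, and after 72 h with vehicle control. IC50 derived.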
# MCF7 = test: Cytotoxicity against human MCF7 cells after 72 hrs by Alamar Blue assay; assay type: functional, cell-based; conditions: MCF7, 72 h; procedure, shortened: as §1
Structure (SMILES),IC50 (A549) [µM],IC50 (MCF7) [µM]
COC(=O)c1cccc2oc(-c3cccc4oc(-c5ccccc5O)nc34)nc12,2,1.4
Cc1nc2cc(C(=O)O)ccc2[nH]1,> 100,> 100
Cc1nc2cc(C(=O)N/N=C\c3c[nH]c4ccccc34)c([N+](=O)[O-])cc2[nH]1,> 100,> 100
CC(C)=NNC(=O)c1ccc2[nH]c(C)nc2c1,> 100,> 100
CC(C)=NNC(=O)c1cc2nc(C)[nH]c2cc1[N+](=O)[O-],> 100,> 100
CCOC(=O)c1ccc2[nH]c(C)nc2c1,> 100,62
Cc1nc2cc(C(=O)NN)c([N+](=O)[O-])cc2[nH]1,> 100,> 100
Cc1nc2cc(C(=O)N/N=C\c3ccccn3)c([N+](=O)[O-])cc2[nH]1,> 100,> 100
Cc1ccc(/C=N\NC(=O)c2cc3nc(C)[nH]c3cc2[N+](=O)[O-])cc1,73,3
CCOC(=O)c1cc2nc(C)[nH]c2cc1[N+](=O)[O-],> 100,> 100
CCN1CCN(C(=O)N[C@@H](C(=O)N[C@@H]2C(=O)N3C(C(=O)O)=C(CSc4nnnn4C)CS[C@H]23)c2ccc(O)cc2)C(=O)C1=O [CEFOPERAZONE],> 100,> 100
Cc1nc2cc(C(=O)N/N=C\c3ccc(C)o3)c([N+](=O)[O-])cc2[nH]1,> 100,> 100
CO[C@@]12[C@H](COC(N)=O)C3=C(C(=O)C(C)=C(N)C3=O)N1C[C@@H]1N[C@@H]12 [MITOMYCIN],0.4,0.2
Cc1nc2cc(C(=O)N/N=C\c3ccco3)c([N+](=O)[O-])cc2[nH]1,> 100,81
